Assay [1] deals with T1, Alpha-1D adrenergic receptor (Rattus norvegicus, UniProt P23944).
T1 sequence (P23944 whole entry): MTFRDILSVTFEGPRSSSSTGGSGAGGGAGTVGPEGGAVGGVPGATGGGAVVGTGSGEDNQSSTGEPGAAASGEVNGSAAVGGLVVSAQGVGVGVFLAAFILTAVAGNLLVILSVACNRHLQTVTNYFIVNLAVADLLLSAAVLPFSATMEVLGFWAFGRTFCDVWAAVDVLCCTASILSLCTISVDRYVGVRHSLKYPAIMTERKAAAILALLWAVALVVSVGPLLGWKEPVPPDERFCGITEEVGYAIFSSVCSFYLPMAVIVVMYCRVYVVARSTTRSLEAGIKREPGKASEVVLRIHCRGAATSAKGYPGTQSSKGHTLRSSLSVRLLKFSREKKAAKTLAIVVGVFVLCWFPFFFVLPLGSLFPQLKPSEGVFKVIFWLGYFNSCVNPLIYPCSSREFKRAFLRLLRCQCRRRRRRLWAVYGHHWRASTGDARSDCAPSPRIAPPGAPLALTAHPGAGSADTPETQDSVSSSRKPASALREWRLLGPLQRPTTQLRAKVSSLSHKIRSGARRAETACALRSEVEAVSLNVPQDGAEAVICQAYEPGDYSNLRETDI
The assay can be described thus: In vitro binding affinity using [3H]prazosin as radioligand against alpha-1D adrenergic receptor expressed in LTK cell. The format is cell-based. The method in brief:
(§1)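 Membranes from mouse LTK- fibroblasts stably expressing cloned hamster α1B or rat α1D, grown in roller bottles, frozen in liquid N2 and stored at -70 °C. Incubated with [3H]-prazosin ~200 pM, ~0.1 mg protein per tube, in 50 mM Tris-HCl pH 7.4 for 60 min at 25 °C; nonspecific binding defined by 10^-5 M phentolamine (final).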

Assay [2] concerns the target T2, Alpha-1A adrenergic receptor (Rattus norvegicus, UniProt P43140).
T2 sequence (P43140 whole entry): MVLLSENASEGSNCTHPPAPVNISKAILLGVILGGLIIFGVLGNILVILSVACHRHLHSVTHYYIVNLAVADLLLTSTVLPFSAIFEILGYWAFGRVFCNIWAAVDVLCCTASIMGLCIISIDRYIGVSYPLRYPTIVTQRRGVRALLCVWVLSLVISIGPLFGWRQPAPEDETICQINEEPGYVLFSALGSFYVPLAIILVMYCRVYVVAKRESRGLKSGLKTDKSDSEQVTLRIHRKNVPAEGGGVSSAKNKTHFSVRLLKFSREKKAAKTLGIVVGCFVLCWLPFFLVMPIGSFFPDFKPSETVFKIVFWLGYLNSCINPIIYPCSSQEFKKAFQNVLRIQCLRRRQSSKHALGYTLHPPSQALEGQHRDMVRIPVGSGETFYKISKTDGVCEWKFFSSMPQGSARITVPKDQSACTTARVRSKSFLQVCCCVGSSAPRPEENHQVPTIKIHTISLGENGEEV
The experiment in a line: In vitro binding affinity using [3H]prazosin as radioligand against alpha-1A adrenergic receptor. The method in brief: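 Binding to pharmacologically defined α1A site in rat submaxillary gland membranes; [3H]-prazosin ~200 pM, nonspecific binding with 10^-5 M phentolamine (final); ~0.1 mg protein per tube in 50 mM Tris-HCl pH 7.4, 60 min at 25 °C.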

Assay [3] addresses T3, Alpha-1B adrenergic receptor (Mesocricetus auratus, UniProt P18841).
T3 sequence (P18841 whole entry): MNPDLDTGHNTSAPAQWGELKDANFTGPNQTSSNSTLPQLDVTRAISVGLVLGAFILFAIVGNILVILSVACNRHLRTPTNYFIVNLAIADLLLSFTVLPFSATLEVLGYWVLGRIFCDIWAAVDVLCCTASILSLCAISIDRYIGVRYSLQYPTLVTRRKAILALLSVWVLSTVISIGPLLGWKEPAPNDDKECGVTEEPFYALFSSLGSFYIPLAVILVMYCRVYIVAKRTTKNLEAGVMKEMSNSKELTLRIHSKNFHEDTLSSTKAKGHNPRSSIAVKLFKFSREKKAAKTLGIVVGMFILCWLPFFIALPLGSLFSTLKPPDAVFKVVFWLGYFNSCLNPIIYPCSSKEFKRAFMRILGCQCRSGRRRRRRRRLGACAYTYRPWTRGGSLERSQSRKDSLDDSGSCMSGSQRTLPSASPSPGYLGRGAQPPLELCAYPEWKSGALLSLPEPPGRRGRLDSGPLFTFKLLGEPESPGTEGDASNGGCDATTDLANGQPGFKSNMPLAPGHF
The assay can be described thus: In vitro binding affinity using [3H]prazosin as radioligand against alpha-1B adrenergic receptor expressed in LTK cell. The format is cell-based. The method in brief:
as §1

The species named for a further assay is Cricetulus griseus. The assay can be described thus: Ratio between Ki(alpha-1b)/Ki(alpha1A).

Each structure is given as a SMILES string.

The results in this text go back to ChEMBL document CHEMBL1132919, “Structure-activity studies for a novel series of tricyclic substituted hexahydrobenz[e]isoindole alpha(1A) adrenoceptor antagonists as potential agents for the symptomatic treatment of benign prostatic hyperplasia (BPH)” (J Med Chem, 2000).

Consider `COc1cccc2c1CC[C@H]1CN(CCn3c(=O)[nH]c4c(sc5cccc(C#N)c54)c3=O)C[C@@H]21`, for which the Ki in assay [1] turned out to be 6.6 nM; in assay [2], 3.3 nM; in assay [3], 35.8 nM. The Selectivity ratio in the assay filed under Cricetulus griseus was found to be 10.8.
On the same counts, the results for `COc1cccc2c1CC[C@H]1CN(CCn3c(=O)[nH]c4c(sc5c(C#N)cccc54)c3=O)C[C@@H]21` are 2.08 nM, 6.35 nM, 26.9 nM and 4.24.
The matching figures for `COc1cccc2c1CC[C@H]1CN(CCn3c(=O)[nH]c4c(sc5nc(-c6ccccc6)cnc54)c3=O)C[C@@H]21`: 160 nM, 153 nM, 1850 nM and 12.
The matching figures for `COc1cccc2c1CC[C@H]1CN(CCn3c(=O)[nH]c4c(sc5ccc(C(N)=O)cc54)c3=O)C[C@@H]21`: 0.51 nM, 0.52 nM, 6.34 nM and 12.2.
Take `COc1cccc2c1CC[C@H]1CN(CCn3c(=O)[nH]c4c(sc5ccc(C#N)cc54)c3=O)C[C@@H]21`: the inhibitory constant (Ki) in assay [1] was found to be 0.59 nM; in assay [2], 1.64 nM; in assay [3], 14.3 nM. The Selectivity ratio in the assay listed under Cricetulus griseus is 8.7.
On the same counts, the results for `COc1cccc2c1CC[C@H]1CN(CCn3c(=O)[nH]c4c(sc5c(Cl)cccc54)c3=O)C[C@@H]21` are 25 nM, 98.9 nM, 1220 nM and 12.3.
On the same counts, the results for `COc1cccc2c1CC[C@H]1CN(CCn3c(=O)[nH]c4c(sc5cncnc54)c3=O)C[C@@H]21` are 3.74 nM, 1.62 nM, 15.9 nM and 9.8.
As to `COc1cccc2c1CC[C@H]1CN(CCn3c(=O)[nH]c4c(sc5ccccc54)c3=O)C[C@@H]21` (stereo in doubt; 23), the Selectivity ratio in the assay listed under Cricetulus griseus amounted to 1.55.
Consider `COc1cccc2c1CC[C@H]1CN(CCn3c(=O)[nH]c4c(sc5ncc(-c6ccccc6)nc54)c3=O)C[C@@H]21`, for which the inhibitory constant (Ki) in assay [1] was found to be 19.8 nM; in assay [2], 3.91 nM; in assay [3] it was 120 nM. Also, in the assay listed under Cricetulus griseus, the Selectivity ratio is 30.7.
For `COc1ccc2sc3c(=O)n(CCN4C[C@@H]5CCc6c(OC)cccc6[C@@H]5C4)c(=O)[nH]c3c2n1`, the results for the Ki in assay [1], in assay [2] and in assay [3] were 1.1 nM, 0.66 nM and 3 nM, respectively. Moreover, the Selectivity ratio in the assay listed under Cricetulus griseus is 4.5.
Consider `COc1cccc2c1CC[C@H]1CN(CCn3c(=O)[nH]c4c(sc5ccccc54)c3=O)C[C@@H]21` (stereo in doubt; 22), for which the Selectivity ratio in the assay listed under Cricetulus griseus turned out to be 5.57.
In the case of `COc1cccc2c1CC[C@H]1CN(CCn3c(=O)[nH]c4c(sc5ncncc54)c3=O)C[C@@H]21`, the Ki in assay [1] came to 2.08 nM; in assay [2], 0.68 nM; in assay [3] it was 15.5 nM. Also, the Selectivity ratio in the assay listed under Cricetulus griseus was determined as 22.8.
Regarding `COc1cccc2c1CCC1CN(CCn3c(=O)[nH]c4c(sc5ccccc54)c3=O)CC21` (stereo in doubt; 18) [listing 1 of 2 here], the Selectivity ratio in the assay listed under Cricetulus griseus stood at 4.
On to `COc1cccc2c1CC[C@H]1CN(CCn3c(=O)[nH]c4c(sc5cc(C#N)ccc54)c3=O)C[C@@H]21`, for which the inhibitory constant (Ki) worked out at 0.74 nM in assay [1], 0.4 nM in assay [2] and 6.2 nM in assay [3]. Moreover, the Selectivity ratio in the assay listed under Cricetulus griseus came out at 15.5.
For the compound `COC(=O)c1ccc2sc3c(=O)n(CCN4C[C@@H]5CCc6c(OC)cccc6[C@@H]5C4)c(=O)[nH]c3c2c1`, the inhibitory constant (Ki) in assay [1] was 2.84 nM; in assay [2], 4.75 nM; in assay [3], 14.3 nM. Also, in the assay listed under Cricetulus griseus, the Selectivity ratio amounted to 3.01.
The matching figures for `COc1cnc2sc3c(=O)n(CCN4C[C@@H]5CCc6c(OC)cccc6[C@@H]5C4)c(=O)[nH]c3c2n1`: 1.1 nM, 0.35 nM, 3.73 nM and 10.6.
On the same counts, the results for `COc1cccc2c1CC[C@H]1CN(CCn3c(=O)[nH]c4c(sc5nc(C)c(C)nc54)c3=O)C[C@@H]21` are 3.28 nM, 0.39 nM, 13.9 nM and 35.6.
The matching figures for `COc1cccc2c1CC[C@H]1CN(CCn3c(=O)[nH]c4c(sc5ccc(Cl)cc54)c3=O)C[C@@H]21`: 0.31 nM, 0.44 nM, 1.91 nM and 4.34.
In the case of `COc1cccc2c1CC[C@H]1CN(CCn3c(=O)[nH]c4c(sc5ccncc54)c3=O)C[C@@H]21`, the Ki in assay [1] was found to be 0.28 nM; in assay [2] it was 0.33 nM; in assay [3], 4.63 nM. Also, in the assay listed under Cricetulus griseus, the Selectivity ratio was determined as 14.
On the same counts, the results for `COc1cccc2c1CC[C@H]1CN(CCn3c(=O)[nH]c4c(sc5c(Cl)ccnc54)c3=O)C[C@@H]21` are 4.16 nM, 3.13 nM, 61.6 nM and 19.7.
On the same counts, the results for `COc1cccc2c1CC[C@H]1CN(CCn3c(=O)[nH]c4c(sc5cc(C(N)=O)ccc54)c3=O)C[C@@H]21` are 0.27 nM, 0.29 nM, 0.86 nM and 2.9.
The matching figures for `COc1cccc2c1CC[C@H]1CN(CCn3c(=O)[nH]c4c(sc5cccc(Cl)c54)c3=O)C[C@@H]21`: 1.32 nM, 0.51 nM, 3.15 nM and 6.17.
In the case of `COc1cccc2c1CCC1CN(CCn3c(=O)[nH]c4c(sc5ccccc54)c3=O)CC21` (stereo in doubt; 21) [listing 1 of 2 here], the figures for the inhibitory constant (Ki) in assay [1], in assay [2] and in assay [3] were 0.63 nM, 1.08 nM and 3.43 nM, respectively.
Regarding `COc1cccc2c1CC[C@H]1CN(CCn3c(=O)[nH]c4c(sc5nc(C)cnc54)c3=O)C[C@@H]21`, the inhibition constant (Ki) in assay [1] came out at 2.31 nM; in assay [2] it was 0.49 nM; in assay [3] it was 13.5 nM. Besides, in the assay filed under Cricetulus griseus, the Selectivity ratio was 27.5.
The matching figures for `COc1cccc2c1CC[C@H]1CN(CCn3c(=O)[nH]c4c(sc5cc(C(F)(F)F)ccc54)c3=O)C[C@@H]21`: 6.84 nM, 9.27 nM, 23.8 nM and 2.56.
With `COc1cccc2c1CCC1CN(CCn3c(=O)[nH]c4c(sc5ccccc54)c3=O)CC21` (stereo in doubt; 21) [listing 2 of 2 here], the Selectivity ratio in the assay filed under Cricetulus griseus is 3.17.
Regarding `COc1cccc2c1CC[C@H]1CN(CCn3c(=O)[nH]c4c(sc5cnccc54)c3=O)C[C@@H]21`, the figures for the Ki in assay [1], in assay [2] and in assay [3] were 0.37 nM, 0.53 nM and 3.33 nM, respectively. Moreover, the Selectivity ratio in the assay filed under Cricetulus griseus was found to be 6.28.
For the compound `COc1cccc2c1CC[C@H]1CN(CCn3c(=O)[nH]c4c(sc5cccc(OC)c54)c3=O)C[C@@H]21`, the Ki in assay [1] turned out to be 1.07 nM; in assay [2], 0.77 nM; in assay [3], 3.1 nM. Further, in the assay filed under Cricetulus griseus, the Selectivity ratio is 4.
For the compound `COc1cccc2c1CCC1CN(CCn3c(=O)[nH]c4c(sc5ccccc54)c3=O)CC21` (stereo in doubt; 18) [listing 2 of 2 here], the Ki in assay [1] came to 0.37 nM; in assay [2] it was 0.64 nM; in assay [3] it was 2.57 nM.

As usually defined, the Ki is a dissociation constant, usually derived from enzyme kinetics or from competition with a known ligand. Higher therefore signals lower affinity.
